Measurements as given in ChEMBL document CHEMBL4261487, “Small structural changes of the imidazopyridine diacylglycerol acyltransferase 2 (DGAT2) inhibitors produce an improved safety profile” (Medchemcomm, 2017).
Values after ≈ are worked out from the molar mass of the structure shown.

Assays:
UGT = assay: (§1) Drug metabolism in human liver microsomes assessed as UGT-mediated glucuronidation by measuring clearance rate; assay type: ADME; conditions: liver microsomes, read-out: CLH
CYP3A4 = CYP3A4 (Homo sapiens, UniProt P08684); assay: (§2) Drug metabolism in human liver microsomes assessed as CYP3A4-mediated oxidative metabolism by measuring clearance rate; assay type: ADME; conditions: liver microsomes, read-out: CLH
Rattus norvegicus = assay: In vivo DGAT2 inhibition in po dosed sucrose-fed rat assessed as decrease in plasma triglyceride levels after 2 hrs; assay type: functional, organism-based
Summary of the method: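 Rats fed a high-sucrose diet, single oral dose of test article or vehicle; plasma TG measured in tail-vein blood 2 h post dose; n = 7–8 per group; results as percent change from vehicle group, one-way ANOVA with Dunnett's test.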

[1] = target: T1, Diacylglycerol O-acyltransferase 2 (Homo sapiens, UniProt Q96PD7); assay: Inhibition of human DGAT2
T1 sequence (Q96PD7 whole entry): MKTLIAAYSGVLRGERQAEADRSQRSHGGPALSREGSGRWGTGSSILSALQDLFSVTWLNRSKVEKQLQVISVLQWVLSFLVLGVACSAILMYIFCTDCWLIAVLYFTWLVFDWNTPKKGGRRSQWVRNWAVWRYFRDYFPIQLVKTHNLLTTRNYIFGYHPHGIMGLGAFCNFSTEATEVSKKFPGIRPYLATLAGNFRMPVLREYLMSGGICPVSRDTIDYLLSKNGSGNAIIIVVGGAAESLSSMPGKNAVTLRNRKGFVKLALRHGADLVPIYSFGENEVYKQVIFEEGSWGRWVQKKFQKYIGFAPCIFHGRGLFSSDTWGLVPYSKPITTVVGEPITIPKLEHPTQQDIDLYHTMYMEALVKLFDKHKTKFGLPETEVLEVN
Summary of the method: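 IC50 against human DGAT2 in an enzymatic assay, reported as the geometric mean of at least three replicates with SEM.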

[2] = as §1; assay type: ADME; conditions: microsomes
Cytochrome P450 3A4 [3] = target: T2, Cytochrome P450 3A4 (Homo sapiens, UniProt P08684); assay: as §2; assay type: ADME; conditions: microsomes
[4] = target: T3, Diacylglycerol O-acyltransferase 2 (Rattus norvegicus, UniProt Q5FVP8); assay: Inhibition of rat DGAT2
T3 sequence (Q5FVP8 whole entry): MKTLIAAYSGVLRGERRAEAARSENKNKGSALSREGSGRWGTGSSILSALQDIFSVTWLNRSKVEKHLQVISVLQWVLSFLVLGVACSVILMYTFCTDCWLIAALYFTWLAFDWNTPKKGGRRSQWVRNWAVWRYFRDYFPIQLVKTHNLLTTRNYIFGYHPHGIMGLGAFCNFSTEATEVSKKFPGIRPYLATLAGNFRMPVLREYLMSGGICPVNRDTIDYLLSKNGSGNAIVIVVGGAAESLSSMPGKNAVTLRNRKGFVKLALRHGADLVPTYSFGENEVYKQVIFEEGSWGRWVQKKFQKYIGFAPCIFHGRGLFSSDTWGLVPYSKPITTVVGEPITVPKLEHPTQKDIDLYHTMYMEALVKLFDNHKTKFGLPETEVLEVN

[5] = target: T4, Diacylglycerol O-acyltransferase 2 (Canis lupus familiaris, UniProt A0A8I3NDW2); assay: Inhibition of dog DGAT2
T4 sequence (A0A8I3NDW2 whole entry): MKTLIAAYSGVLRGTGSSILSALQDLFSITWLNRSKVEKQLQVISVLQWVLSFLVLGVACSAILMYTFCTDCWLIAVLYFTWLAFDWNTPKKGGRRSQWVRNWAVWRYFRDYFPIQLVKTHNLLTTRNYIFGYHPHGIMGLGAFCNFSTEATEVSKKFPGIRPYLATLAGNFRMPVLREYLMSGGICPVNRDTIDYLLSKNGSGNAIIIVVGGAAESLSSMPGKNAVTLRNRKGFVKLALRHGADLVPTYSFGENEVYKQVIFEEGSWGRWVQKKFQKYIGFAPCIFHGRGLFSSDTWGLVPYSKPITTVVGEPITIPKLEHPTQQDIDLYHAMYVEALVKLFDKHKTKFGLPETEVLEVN

[6] = target: T5, Diacylglycerol O-acyltransferase 1 (Homo sapiens, UniProt O75907); assay: Inhibition of DGAT1 (unknown origin)
T5 sequence (O75907 whole entry): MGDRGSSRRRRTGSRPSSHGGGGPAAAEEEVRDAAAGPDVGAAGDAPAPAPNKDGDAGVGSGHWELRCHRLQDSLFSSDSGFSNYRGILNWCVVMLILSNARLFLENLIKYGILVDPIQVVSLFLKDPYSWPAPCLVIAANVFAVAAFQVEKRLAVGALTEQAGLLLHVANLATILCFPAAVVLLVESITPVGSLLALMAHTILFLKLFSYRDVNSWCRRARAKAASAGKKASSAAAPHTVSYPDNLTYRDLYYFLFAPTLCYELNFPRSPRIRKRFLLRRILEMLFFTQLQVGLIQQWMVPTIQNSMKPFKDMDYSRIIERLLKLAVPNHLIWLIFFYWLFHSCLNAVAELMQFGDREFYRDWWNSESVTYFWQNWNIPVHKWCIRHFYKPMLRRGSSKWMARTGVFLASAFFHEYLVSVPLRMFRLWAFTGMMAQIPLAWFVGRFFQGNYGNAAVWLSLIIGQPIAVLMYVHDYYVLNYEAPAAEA

[7] = Apparent intrinsic clearance in human hepatocytes assessed per million cells; assay type: ADME, cell-based, Hepatocyte
[8] = Apparent intrinsic clearance in rat hepatocytes assessed per million cells; assay type: ADME, cell-based, Hepatocyte
[9] = Apparent intrinsic clearance in dog hepatocytes assessed per million cells; assay type: ADME, cell-based, Canis lupus familiaris, Hepatocyte
[10] = Drug metabolism in human liver microsomes assessed as fraction of UGT-mediated glucuronidation preincubated for 5 mins followed by addition of NADPH regenerating system and measured after 2.5 to 60 mins; assay type: ADME
Summary of the method: (§3)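 Fractions of metabolism attributed to CYP oxidation and UGT glucuronidation were derived from human liver microsomal incubations. For the glucuronidation arm, microsomes were supplemented with the UGT cofactor UDP-glucuronic acid.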

Cytochrome P450 3A4 [11] = target: T2, Cytochrome P450 3A4; assay: Drug metabolism in human liver microsomes assessed as fraction of CYP3A4-mediated oxidative metabolism preincubated for 5 mins followed by addition of NADPH regenerating system and measured after 2.5 to 60 mins; assay type: ADME; summary of the method: as §3
[12] = Apparent permeability of the compound at pH 7.4; assay type: ADME; conditions: not told
[13] = Thermodynamic solubility of the compound at pH 6.5; assay type: physicochemical; conditions: buffer, read-out: Therm_solubility
[14] = Fraction unbound in rat plasma; assay type: ADME, cell-free
[15] = Fraction unbound in dog plasma; assay type: ADME, cell-free, Canis lupus familiaris
[16] = Half life in beagle dog at 1 mg/kg, iv; assay type: ADME, organism-based, Canis lupus familiaris; conditions: in vivo
[17] = Half life in beagle dog at 5 mg/kg, po; assay type: ADME, organism-based, Canis lupus familiaris; conditions: in vivo
[18] = Plasma clearance in beagle dog at 1 mg/kg, iv; assay type: ADME, organism-based, Canis lupus familiaris
[19] = Volume of distribution at steady state in beagle dog at 1 mg/kg, iv; assay type: ADME, organism-based, Canis lupus familiaris; conditions: in vivo, read-out: Vdss
Summary of the method: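 Male Beagle dogs, single iv dose, crystalline form of compound; value is the mean of two experiments.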

[20] = Oral bioavailability in beagle dog at 5 mg/kg; assay type: ADME, organism-based, Canis lupus familiaris; conditions: in vivo
Canis familiaris [21] = assay: Unbound Cmax in beagle dog at 10 mg/kg, po qd administered for 1 month; assay type: ADME, organism-based, Canis lupus familiaris; conditions: in vivo
Summary of the method: (§4)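 Beagle dogs were dosed orally once daily in a 14-day exploratory study or 1-month toxicity studies. Steady-state systemic exposure over the 24 h dosing interval is reported as the mean of male and female values combined.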

[22] = Ratio of Cmax in beagle dog at 10 mg/kg, po qd administered for 1 month to IC50 for in vitro inhibition of dog DGAT2; assay type: organism-based, Canis lupus familiaris; conditions: in vivo
Summary of the method: (§5)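 One-month toxicity study in Beagle dogs with N = 2/sex/dose. Plasma exposure at each dose level was referenced to the dog DGAT2 enzymatic IC50, reported as the geometric mean of at least three replicates.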

Canis familiaris [23] = assay: Unbound AUC in beagle dog at 10 mg/kg, po qd administered for 1 month; assay type: ADME, organism-based, Canis lupus familiaris; conditions: in vivo; summary of the method: as §4
Canis familiaris [24] = assay: In vivo inhibition of DGAT2 in beagle dog assessed as coverage of in vitro IC50 for dog DGAT2 at 10 mg/kg, po qd administered for 1 month; assay type: functional, Canis lupus familiaris; parameters: scale not given: the % may be the effect or the level left
Summary of the method: (§6)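 Beagle dogs, once-daily oral dosing for 14 days or 1 month; systemic exposure with sexes combined; coverage is the average % above dog DGAT2 IC50 at steady state over the 24 h dosing interval.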

Canis familiaris [25] = assay: Unbound Cmax in beagle dog at 3 mg/kg, po qd administered for 1 month; assay type: ADME, organism-based, Canis lupus familiaris; conditions: in vivo
Summary of the method: (§7)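 One-month dog toxicity study with once-daily oral dosing. Toxicity groups were 2/sex/dose, and unbound peak exposure was taken from toxicokinetic sampling.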

Canis familiaris [26] = assay: Unbound Cmax in beagle dog at 30 mg/kg, po qd administered for 1 month; assay type: ADME, organism-based, Canis lupus familiaris; conditions: in vivo; summary of the method: as §7
[27] = Ratio of Cmax in beagle dog at 3 mg/kg, po qd administered for 1 month to IC50 for in vitro inhibition of dog DGAT2; assay type: organism-based, Canis lupus familiaris; conditions: in vivo; summary of the method: as §5
[28] = Ratio of Cmax in beagle dog at 30 mg/kg, po qd administered for 1 month to IC50 for in vitro inhibition of dog DGAT2; assay type: organism-based, Canis lupus familiaris; conditions: in vivo; summary of the method: as §5
Canis familiaris [29] = assay: Unbound AUC in beagle dog at 3 mg/kg, po qd administered for 1 month; assay type: ADME, organism-based, Canis lupus familiaris; conditions: in vivo; summary of the method: as §4
Canis familiaris [30] = assay: Unbound AUC in beagle dog at 30 mg/kg, po qd administered for 1 month; assay type: ADME, organism-based, Canis lupus familiaris; conditions: in vivo; summary of the method: as §4
Canis familiaris [31] = assay: In vivo inhibition of DGAT2 in beagle dog assessed as coverage of in vitro IC50 for dog DGAT2 at 3 mg/kg, po qd administered for 1 month; assay type: functional, Canis lupus familiaris; parameters: scale not given: the % may be the effect or the level left; summary of the method: as §6
Canis familiaris [32] = assay: In vivo inhibition of DGAT2 in beagle dog assessed as coverage of in vitro IC50 for dog DGAT2 at 30 mg/kg, po qd administered for 1 month; assay type: functional, Canis lupus familiaris; parameters: scale not given: the % may be the effect or the level left; summary of the method: as §6
Canis familiaris [33] = assay: Toxicity in beagle dog at 3 to 30 mg/kg, po qd administered for 1 month; assay type: organism-based, Canis lupus familiaris; conditions: in vivo

Sequence of CYP3A4 (P08684 whole entry): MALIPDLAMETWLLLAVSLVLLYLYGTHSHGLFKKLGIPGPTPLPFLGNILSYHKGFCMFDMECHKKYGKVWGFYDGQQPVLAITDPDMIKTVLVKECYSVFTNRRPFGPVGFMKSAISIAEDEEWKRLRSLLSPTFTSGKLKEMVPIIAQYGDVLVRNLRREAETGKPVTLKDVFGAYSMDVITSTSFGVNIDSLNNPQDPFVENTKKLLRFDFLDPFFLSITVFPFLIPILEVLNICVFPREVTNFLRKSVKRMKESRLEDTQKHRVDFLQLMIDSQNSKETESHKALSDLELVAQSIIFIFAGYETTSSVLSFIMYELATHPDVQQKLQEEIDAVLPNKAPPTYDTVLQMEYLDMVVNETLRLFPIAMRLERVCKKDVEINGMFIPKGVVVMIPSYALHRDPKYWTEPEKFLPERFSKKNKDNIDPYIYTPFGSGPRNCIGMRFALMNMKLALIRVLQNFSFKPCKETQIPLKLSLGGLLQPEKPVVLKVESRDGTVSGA
T2 sequence (P08684 whole entry): as above

## C[C@H](c1nc2ccc(N3CCC[C@@H](C(=O)N4CCCC4)C3)nc2[nH]1)n1cc(Cl)cn1
UGT
  microsomal CLint: 7.6 µL/min/mg
CYP3A4
  microsomal CLint: 26 µL/min/mg

## CC(C)(c1nc2ccc(N3CCC[C@@H](C(=O)N4CCCC4)C3)nc2[nH]1)n1cc(Cl)cn1
CYP3A4
  microsomal CLint: 35.4 µL/min/mg

## CC(c1nc2cnc(N3CCC[C@@H](C(=O)N4CCCC4)C3)nc2[nH]1)n1cc(Cl)cn1 (single isomer, unassigned; diastereomer 1) [listing 1 of 2 here]
Rattus norvegicus
  inhibition: Dose-dependent effect

## CC(c1nc2cnc(N3CCC[C@@H](C(=O)N4CCCC4)C3)nc2[nH]1)n1cc(Cl)cn1 (single isomer, unassigned; diastereomer 2)
[1]
  IC50: 37 nM
UGT
  microsomal CLint: 15.2 µL/min/mg
CYP3A4
  microsomal CLint: 21.5 µL/min/mg

## CC(c1nc2cnc(N3CCC[C@@H](C(=O)N4CCCC4)C3)nc2[nH]1)n1cc(Cl)cn1 (single isomer, unassigned; diastereomer 1) [listing 2 of 2 here]
[1]
  IC50: 26 nM
[2]
  CLH: 20.3 µL/min/mg
Cytochrome P450 3A4 [3]
  CLH: 23.5 µL/min/mg
[4]
  IC50: 241 nM
[5]
  IC50: 53 nM
[6]
  IC50: > 50000 nM
[7]
  CLH(app): 13.1 µL/min
[8]
  CLH(app): 12 µL/min
[9]
  CLH(app): < 8 µL/min
[10]
  Ratio: 0.52
Cytochrome P450 3A4 [11]
  Ratio: 0.48
[12]
  Papp: 16.2 ×10⁻⁶ cm/s
[13]
  solubility thermodynamic: 53 µg/mL (≈ 124 µM)
[14]
  fraction unbound: 0.18
[15]
  fraction unbound: 0.25
[16]
  half-life: 1.1 h
[17]
  half-life: 3.8 h
[18]
  clearance: 7.3 mL/min/kg
[19]
  Vd: 0.58 L/kg
[20]
  bioavailability: 32%
Canis familiaris [21]
  fCmax: 487 nM
[22]
  Ratio: 9
Canis familiaris [23]
  fAUC: 540 ng·h/mL
Canis familiaris [24]
  Activity: 50%
Canis familiaris [25]
  fCmax: 140 nM
Canis familiaris [26]
  fCmax: 1760 nM
[27]
  Ratio: 3
[28]
  Ratio: 33
Canis familiaris [29]
  fAUC: 149 ng·h/mL
Canis familiaris [30]
  fAUC: 1560 ng·h/mL
Canis familiaris [31]
  Activity: 21%
Canis familiaris [32]
  Activity: 74%
Canis familiaris [33]
  Activity: Non-Toxic
